Tests used:
Cannabinoid receptor 1 [1] = biological target: T1, Cannabinoid receptor 1 (Homo sapiens, UniProt P21554); assay type: functional, cell-based, CHO-K1
[2] = Octanol-water partition coefficient, log D of the compound; assay type: physicochemical
Cannabinoid receptor 1 [3] = biological target: T1, Cannabinoid receptor 1; assay: Inverse agonist activity at human recombinant CB1 receptor expressed in CHO-K1 cells assessed as stimulation of GTPgammaS binding; assay type: functional, cell-based
How it was run: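 Membranes came from CHO-K1 cells stably transfected with recombinant human CB1. Efficacy above 100% was taken as inverse agonist activity. IC50 values are the mean of at least two determinations.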

T1 sequence (P21554 whole entry): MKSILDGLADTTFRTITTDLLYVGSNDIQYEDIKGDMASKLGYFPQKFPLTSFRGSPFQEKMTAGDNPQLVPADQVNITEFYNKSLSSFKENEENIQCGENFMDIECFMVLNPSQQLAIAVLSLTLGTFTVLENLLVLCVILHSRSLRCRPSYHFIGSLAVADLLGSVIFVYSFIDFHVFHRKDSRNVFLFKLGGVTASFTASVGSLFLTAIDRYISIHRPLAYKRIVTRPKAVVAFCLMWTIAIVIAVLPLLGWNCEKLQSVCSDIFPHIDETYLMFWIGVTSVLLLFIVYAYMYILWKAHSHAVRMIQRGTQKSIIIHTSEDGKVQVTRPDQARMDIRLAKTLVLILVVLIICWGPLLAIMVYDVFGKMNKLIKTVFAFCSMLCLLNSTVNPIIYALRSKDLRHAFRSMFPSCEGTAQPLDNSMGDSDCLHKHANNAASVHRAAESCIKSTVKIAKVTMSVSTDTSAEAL

Q: Which results are given for `N#CCc1c(C(=O)Nc2cnc3ccccc3c2)nn(-c2ccccc2Cl)c1-c1ccc(Cl)cc1`?
A: IC50 (Cannabinoid receptor 1 [1]): 19 nM; logD [2]: 4

Q: With `N#CCc1c(C(=O)NCCN2CCCCC2)nn(-c2ccccc2Cl)c1-c1ccc(Cl)cc1` as the compound, how does the IC50 (Cannabinoid receptor 1 [1]) read?
A: The IC50 was 1110 nM.

Q: What about the logD [2] of the same compound?
A: The logD was 2.9.

Q: Which IC50 (Cannabinoid receptor 1 [1]) does the source give for `COC(=O)C(NC(=O)c1nn(-c2ccccc2Cl)c(-c2ccc(Cl)cc2)c1CC#N)C(C)C` (stereo not drawn) here?
A: The IC50 was 7.3 nM.

Q: With `N#CCc1c(C(=O)N2Cc3ccc(Br)cc3C2)nn(-c2ccccc2Cl)c1-c1ccc(Cl)cc1` as the compound, how does the IC50 (Cannabinoid receptor 1 [1]) read?
A: Its IC50 is 0.22 nM.

Q: For `Cc1cc(CNC(=O)c2nn(-c3ccccc3Cl)c(-c3ccc(Cl)cc3)c2CC#N)no1`, which IC50 (Cannabinoid receptor 1 [1]) is on record?
A: The IC50 was 15 nM.

Q: With `N#CCc1c(C(=O)NC2CCc3ccccc32)nn(-c2ccccc2Cl)c1-c1ccc(Cl)cc1` (stereo not drawn) as the compound, how does the IC50 (Cannabinoid receptor 1 [1]) read?
A: The IC50 was 0.41 nM.

Q: Which IC50 (Cannabinoid receptor 1 [1]) does the source give for `N#CCc1c(C(=O)N2CCCCC2c2ccc(F)cc2)nn(-c2ccccc2Cl)c1-c1ccc(Cl)cc1` (stereo not drawn) here?
A: The IC50 was 23 nM.

Q: Which IC50 (Cannabinoid receptor 1 [1]) does the source give for `CCC(CC)NC(=O)c1nn(-c2ccccc2Cl)c(-c2ccc(Cl)cc2)c1CC#N` here?
A: Its IC50 is 5.8 nM.

Q: Which IC50 (Cannabinoid receptor 1 [1]) does the source give for `N#CCc1c(C(=O)N2CCc3ccc(C(F)(F)F)cc3C2)nn(-c2ccccc2Cl)c1-c1ccc(Cl)cc1` here?
A: The IC50 was 2.1 nM.

Q: For `N#CCc1c(C(=O)NCc2ccc(Br)cc2)nn(-c2ccccc2Cl)c1-c1ccc(Cl)cc1`, which IC50 (Cannabinoid receptor 1 [1]) is on record?
A: The IC50 was 5.8 nM.

Q: What about the IC50 (Cannabinoid receptor 1 [3]) of the same compound?
A: The IC50 was 1.2 nM.

Q: What about the logD [2] of the same compound?
A: The logD was 4.4.

Q: Which results are given for `N#CCc1c(C(=O)NCc2ccccc2F)nn(-c2ccccc2Cl)c1-c1ccc(Cl)cc1`?
A: IC50 (Cannabinoid receptor 1 [1]): 4.1 nM; logD [2]: 4.1

Q: Which IC50 (Cannabinoid receptor 1 [1]) does the source give for `N#CCc1c(C(=O)NC2CCCCCC2)nn(-c2ccccc2Cl)c1-c1ccc(Cl)cc1` here?
A: Its IC50 is 0.49 nM.

Q: For `N#CCc1c(C(=O)N[C@@H]2C[C@H]3CC[C@@H]2C3)nn(-c2ccccc2Cl)c1-c1ccc(Cl)cc1`, which IC50 (Cannabinoid receptor 1 [1]) is on record?
A: Its IC50 is 2.2 nM.

Q: Which results are given for `N#CCc1c(C(=O)NCc2ccc(Cl)cc2Cl)nn(-c2ccccc2Cl)c1-c1ccc(Cl)cc1`?
A: IC50 (Cannabinoid receptor 1 [1]): 1.6 nM; logD [2]: 4.6

Q: With `COC(=O)C(Cc1ccccc1)NC(=O)c1nn(-c2ccccc2Cl)c(-c2ccc(Cl)cc2)c1CC#N` (stereo not drawn) as the compound, how does the IC50 (Cannabinoid receptor 1 [1]) read?
A: The IC50 was 1.2 nM.

Q: Which IC50 (Cannabinoid receptor 1 [1]) does the source give for `CC(C)C(NC(=O)c1nn(-c2ccccc2Cl)c(-c2ccc(Cl)cc2)c1CC#N)C(=O)O` (stereo not drawn) here?
A: The IC50 was 6250 nM.

Q: What does the source list for `N#CCc1c(C(=O)NCc2ccc(Cl)cc2)nn(-c2ccccc2Cl)c1-c1ccc(Cl)cc1`?
A: IC50 (Cannabinoid receptor 1 [1]): 1.2 nM; logD [2]: 4.4

Q: For `N#CCc1c(C(=O)NCc2c(Cl)cccc2Cl)nn(-c2ccccc2Cl)c1-c1ccc(Cl)cc1`, which IC50 (Cannabinoid receptor 1 [1]) is on record?
A: Its IC50 is 7 nM.

Q: And the logD [2]?
A: Its logD is 4.6.

Q: With `N#CCc1c(C(=O)N2CCC(c3ccc(F)cc3)CC2)nn(-c2ccccc2Cl)c1-c1ccc(Cl)cc1` as the compound, how does the IC50 (Cannabinoid receptor 1 [1]) read?
A: The IC50 was 1 nM.

Q: With `N#CCc1c(C(=O)N2CCN(c3ncccn3)CC2)nn(-c2ccccc2Cl)c1-c1ccc(Cl)cc1` as the compound, how does the IC50 (Cannabinoid receptor 1 [1]) read?
A: The IC50 was 3.8 nM.

Q: Which IC50 (Cannabinoid receptor 1 [1]) does the source give for `N#CCc1c(C(=O)NCc2ccc(F)c(Br)c2)nn(-c2ccccc2Cl)c1-c1ccc(Cl)cc1` here?
A: The IC50 was 0.7 nM.

Q: What about the logD [2] of the same compound?
A: The logD was 4.4.

Q: Which IC50 (Cannabinoid receptor 1 [1]) does the source give for `N#CCc1c(C(=O)N2CCC(c3ccc(F)cc3)C2)nn(-c2ccccc2Cl)c1-c1ccc(Cl)cc1` (stereo not drawn) here?
A: The IC50 was 9.2 nM.

Q: For `N#CCc1c(C(=O)NC(Cc2ccccc2)C(=O)O)nn(-c2ccccc2Cl)c1-c1ccc(Cl)cc1` (stereo not drawn), which IC50 (Cannabinoid receptor 1 [1]) is on record?
A: The IC50 was 4450 nM.

Q: With `N#CCc1c(C(=O)N2CCC(O)(Cc3ccccc3)CC2)nn(-c2ccccc2Cl)c1-c1ccc(Cl)cc1` as the compound, how does the IC50 (Cannabinoid receptor 1 [1]) read?
A: The IC50 was 3.4 nM.

Q: For `N#CCc1c(C(=O)Nc2ccc(C(F)(F)F)nc2)nn(-c2ccccc2Cl)c1-c1ccc(Cl)cc1`, which IC50 (Cannabinoid receptor 1 [1]) is on record?
A: Its IC50 is 14 nM.

Q: What does the source list for `N#CCc1ccc(NC(=O)c2nn(-c3ccccc3Cl)c(-c3ccc(Cl)cc3)c2CC#N)cc1`?
A: IC50 (Cannabinoid receptor 1 [1]): 55 nM; logD [2]: 3.8

Q: For `N#CCc1c(C(=O)NCCc2ccccc2)nn(-c2ccccc2Cl)c1-c1ccc(Cl)cc1`, which IC50 (Cannabinoid receptor 1 [1]) is on record?
A: The IC50 was 16 nM.

Q: Which IC50 (Cannabinoid receptor 1 [1]) does the source give for `N#CCc1c(C(=O)N2CCCC2c2ccc(F)cc2)nn(-c2ccccc2Cl)c1-c1ccc(Cl)cc1` (stereo not drawn) here?
A: The IC50 was 27 nM.

Q: Which IC50 (Cannabinoid receptor 1 [1]) does the source give for `N#CCc1c(C(=O)N2Cc3ccc(F)cc3C2)nn(-c2ccccc2Cl)c1-c1ccc(Cl)cc1` here?
A: Its IC50 is 5.7 nM.

Q: With `CN(Cc1ccc(F)cc1)C(=O)c1nn(-c2ccccc2Cl)c(-c2ccc(Cl)cc2)c1CC#N` as the compound, how does the IC50 (Cannabinoid receptor 1 [1]) read?
A: Its IC50 is 5.6 nM.

Q: And the logD [2]?
A: Its logD is 4.2.

Q: With `N#CCc1c(C(=O)NCc2ccc(F)cc2)nn(-c2ccccc2Cl)c1-c1ccc(Cl)cc1` as the compound, how does the IC50 (Cannabinoid receptor 1 [1]) read?
A: The IC50 was 2.1 nM.

Q: What about the logD [2] of the same compound?
A: Its logD is 4.1.

Q: For `N#CCc1c(C(=O)N2CCC(c3ccccc3C(=O)O)CC2)nn(-c2ccccc2Cl)c1-c1ccc(Cl)cc1`, which IC50 (Cannabinoid receptor 1 [1]) is on record?
A: The IC50 was 2810 nM.

Q: What does the source list for `N#CCc1c(C(=O)NN2CCCCC2)nn(-c2ccccc2Cl)c1-c1ccc(Cl)cc1`?
A: IC50 (Cannabinoid receptor 1 [1]): 7.5 nM; logD [2]: 3.6

Q: With `N#CCc1c(C(=O)N2CCC(O)(c3ccc(F)cc3)CC2)nn(-c2ccccc2Cl)c1-c1ccc(Cl)cc1` as the compound, how does the IC50 (Cannabinoid receptor 1 [1]) read?
A: The IC50 was 3 nM.

Q: What does the source list for `N#CCc1c(C(=O)Nc2cccnc2Cl)nn(-c2ccccc2Cl)c1-c1ccc(Cl)cc1`?
A: IC50 (Cannabinoid receptor 1 [1]): 18 nM; logD [2]: 4.4

Q: With `C[C@H]1CC[C@H](NC(=O)c2nn(-c3ccccc3Cl)c(-c3ccc(Cl)cc3)c2CC#N)CC1` as the compound, how does the IC50 (Cannabinoid receptor 1 [1]) read?
A: Its IC50 is 1.6 nM.

Q: For `CS(=O)(=O)C1CCN(C(=O)c2nn(-c3ccccc3Cl)c(-c3ccc(Cl)cc3)c2CC#N)CC1`, which IC50 (Cannabinoid receptor 1 [1]) is on record?
A: Its IC50 is 17 nM.

Q: What does the source list for `N#CCc1c(C(=O)NCc2ccc(C#N)cc2)nn(-c2ccccc2Cl)c1-c1ccc(Cl)cc1`?
A: IC50 (Cannabinoid receptor 1 [1]): 4.2 nM; logD [2]: 3.8

Q: For `N#CCc1c(C(=O)NC2CCCCC2)nn(-c2ccccc2Cl)c1-c1ccc(Cl)cc1`, which IC50 (Cannabinoid receptor 1 [1]) is on record?
A: Its IC50 is 1.9 nM.

Q: And the logD [2]?
A: Its logD is 3.5.

Q: With `N#CCc1c(C(=O)N2CCc3ccccc3C2)nn(-c2ccccc2Cl)c1-c1ccc(Cl)cc1` as the compound, how does the IC50 (Cannabinoid receptor 1 [1]) read?
A: Its IC50 is 5.7 nM.

Q: What does the source list for `N#CCc1c(C(=O)NCc2cccc(Cl)c2)nn(-c2ccccc2Cl)c1-c1ccc(Cl)cc1`?
A: IC50 (Cannabinoid receptor 1 [1]): 2.6 nM; logD [2]: 4.4

Q: For `N#CCc1c(C(=O)Nc2cccnc2)nn(-c2ccccc2Cl)c1-c1ccc(Cl)cc1`, which IC50 (Cannabinoid receptor 1 [1]) is on record?
A: Its IC50 is 57 nM.

Q: And the logD [2]?
A: Its logD is 3.3.

Q: With `N#CCc1c(C(=O)NN2CCOCC2)nn(-c2ccccc2Cl)c1-c1ccc(Cl)cc1` as the compound, how does the IC50 (Cannabinoid receptor 1 [1]) read?
A: The IC50 was 71 nM.

Q: For `N#CCc1c(C(=O)N2CCN(c3ccccc3)CC2)nn(-c2ccccc2Cl)c1-c1ccc(Cl)cc1`, which IC50 (Cannabinoid receptor 1 [1]) is on record?
A: Its IC50 is 13 nM.

Q: For `N#CCc1c(C(=O)N2CC[C@@H](OCc3ccc(F)cc3)C2)nn(-c2ccccc2Cl)c1-c1ccc(Cl)cc1`, which IC50 (Cannabinoid receptor 1 [1]) is on record?
A: The IC50 was 20 nM.

Q: For `CC(=O)C1CCN(C(=O)c2nn(-c3ccccc3Cl)c(-c3ccc(Cl)cc3)c2CC#N)CC1`, which IC50 (Cannabinoid receptor 1 [1]) is on record?
A: Its IC50 is 199 nM.

Q: Which IC50 (Cannabinoid receptor 1 [1]) does the source give for `N#CCc1c(C(=O)Nc2ccc(F)cc2)nn(-c2ccccc2Cl)c1-c1ccc(Cl)cc1` here?
A: The IC50 was 11 nM.

Q: And the logD [2]?
A: The logD was 4.2.

Q: With `N#CCc1c(C(=O)NN2CCCCCC2)nn(-c2ccccc2Cl)c1-c1ccc(Cl)cc1` as the compound, how does the IC50 (Cannabinoid receptor 1 [1]) read?
A: The IC50 was 0.52 nM.

Q: With `COC(=O)c1ccccc1C1CCN(C(=O)c2nn(-c3ccccc3Cl)c(-c3ccc(Cl)cc3)c2CC#N)CC1` as the compound, how does the IC50 (Cannabinoid receptor 1 [1]) read?
A: The IC50 was 2.2 nM.

Q: What does the source list for `N#CCc1c(C(=O)NCc2ccc(Br)cc2F)nn(-c2ccccc2Cl)c1-c1ccc(Cl)cc1`?
A: IC50 (Cannabinoid receptor 1 [1]): 0.51 nM; logD [2]: 4.5

Q: Which IC50 (Cannabinoid receptor 1 [1]) does the source give for `CS(=O)(=O)N1CCC(NC(=O)c2nn(-c3ccccc3Cl)c(-c3ccc(Cl)cc3)c2CC#N)CC1` here?
A: Its IC50 is 31 nM.

Q: Which IC50 (Cannabinoid receptor 1 [1]) does the source give for `N#CCc1c(C(=O)N[C@@H]2c3ccccc3C[C@@H]2O)nn(-c2ccccc2Cl)c1-c1ccc(Cl)cc1` (single isomer, unassigned) here?
A: The IC50 was 7.8 nM.

Q: With `N#CCc1c(C(=O)N[C@H]2c3ccccc3C[C@H]2O)nn(-c2ccccc2Cl)c1-c1ccc(Cl)cc1` (single isomer, unassigned) as the compound, how does the IC50 (Cannabinoid receptor 1 [1]) read?
A: The IC50 was 1.7 nM.
